# Published values of several laboratories.
Compound,technique,species,medium,route,dose,notes,half-life [h]
Oc1c(-n2ccnn2)cnn1-c1cc(N2CCOCC2)ncn1,,male rat,plasma,intravenous,5 mg/kg,,3.1
Nc1ncn([C@H]2C[C@H](O)[C@@H](CO)O2)c(=O)n1,,male Wistar rat,plasma,intravenous,21 µmol/kg,,2.43
O=C(Nc1cc(F)c(F)c(F)c1)c1ccc(F)c(S(=O)(=O)NCc2cccc(B(O)O)c2)c1,,male Sprague-Dawley rat,plasma,intravenous,2 mg/kg,,0.94
C=CC(=O)Nc1cc(Nc2nccc(Nc3cc(Cl)c(F)cc3C(C)(C)O)n2)c(OC)cc1N1CC[C@@H](N(C)C)C1,,Wistar rat,plasma,intravenous,3 mg/kg,,6.37
CCc1cc(C(=O)NC)c2nccc(N3CCc4c(cc(Cn5ccnc5)cc4-c4cn(C)nc4C(F)(F)F)C3=O)c2c1,,male Sprague-Dawley rat,plasma,oral,100 mg/kg,single dose,3.9
N#Cc1ccc(Nc2nc(N)cc(Oc3c(F)cc(-c4ccc(C#N)cc4)cc3F)n2)cc1,,Sprague-Dawley rat,plasma,oral,5 mg/kg,,3.31
COc1ccc2c(=O)n(C)c(-c3ccccc3)nc2c1,,male Sprague-Dawley rat,plasma,oral,10 mg/kg,,0.74
Cc1c(-c2ccccc2)cccc1N1C(=O)c2cc(CN[C@H](C(=O)O)C(C)O)c(OCc3cccc(C#N)c3)cc2C1=O (stereo partly shown),,Sprague-Dawley rat,plasma,intravenous,5 mg/kg,,6.44
CCc1cc(OC)c2nccc(N3CCc4c(cc(Cn5ccnc5)cc4-c4cn(C)nc4C(F)(F)F)C3=O)c2c1,,male Sprague-Dawley rat,plasma,intravenous,3 mg/kg,,1
CCc1nc(C(N)=O)c(Nc2ccc(N3CCC(N4CCN(C)CC4)CC3)c(OC)c2)nc1NC1CCOCC1,,male Sprague-Dawley rat,plasma,oral,10 mg/kg,,14.3
O=C(Nc1ccc(C(F)(F)F)cc1)N1CCC(Cc2cccc(Oc3ccc(C(F)(F)F)cn3)c2)CC1,,male Sprague-Dawley rat,blood,oral,1 mg/kg,,7.2
COCCOC(=O)C1=C(C)NC(C)=C(C(=O)OC(C)C)C1c1cccc([N+](=O)[O-])c1 (stereo not shown),,male Sprague-Dawley rat,plasma,intravenous,3 mg/kg,,6.7
O=C(O)/C=C/c1ccc(O)c(O)c1,HPLC,Wistar rat,plasma,oral,,,0.33
CNCc1cc(-c2ccccc2F)n(S(=O)(=O)c2cccnc2)c1,,Sprague-Dawley rat,plasma,oral,10 mg/kg,,1.29
Cc1cnc(N2CC3(CCOCC3)C2)c(C(=O)Nc2ccc(C(=O)N3CCc4cc(C(=O)Nc5c(C)cccc5F)sc4-c4ccccc43)cc2)c1,,rat,plasma,intravenous,0.1 mg/kg,single dose,~2.3
Oc1c(Br)cc(Cl)c2cccnc12,,Sprague-Dawley rat,plasma,subcutaneous,10 mg/kg,,5.6
CCNC(=O)c1nc(-c2ccc3[nH]c(-c4nc(C)no4)cc3c2)c(C)[nH]1,,Sprague-Dawley rat,plasma,intravenous,1 mg/kg,,0.9
COc1cc2c3c(n(CCCN4CCOCC4)c(=O)c2cc1OC)-c1cc2c(cc1C3=O)OCO2,,female Fischer 344 rat,plasma,intravenous,24 mg/m²,single dose,4.6
COc1nc(-c2cc(C)c(N[C@@H](C)c3cc(F)cc(F)c3)nn2)ccc1-n1cnc(C)c1,,male Sprague-Dawley rat,plasma,oral,5 mg/kg,single dose,2.2
CNCc1cc(-c2ccccc2F)n(S(=O)(=O)c2cccnc2)c1,,male Sprague-Dawley rat,plasma,oral,10 mg/kg,,1
N#Cc1[nH]nnc1-c1csc(-c2ccc(Cl)cc2)n1,,male Sprague-Dawley rat,plasma,oral,10 mg/kg,,2.9
CCOC(=O)[C@@]12C[C@@H]1[C@@H](n1ccc3c(NC)nc(C#Cc4ccc(Cl)s4)nc31)[C@H](O)[C@@H]2O,,male Sprague-Dawley rat,plasma,oral,3 mg/kg,,1.55
C#Cc1cccc(Nc2ncnc3cc(OCCOC)c(OCCOC)cc23)c1,,male Sprague-Dawley rat,plasma,oral,12 mg/kg,single dose,2.25
N#Cc1[nH]nnc1-c1cc(Cl)cc(/C=C/c2cccc(C(F)(F)F)c2)c1,,male Sprague-Dawley rat,plasma,oral,10 mg/kg,,2.9
COc1ccc2c(Cc3ccccc3F)c3n(c(=O)c2c1OC)CCc1cc2c(cc1-3)OCO2,,rat,plasma,intravenous,5 mg/kg,,3.07
